Assay [1] is described as follows: Inhibition of trypsin (unknown origin) using casein as substrate preincubated for 5 mins followed by substrate addition and measured after 20 mins. Set-up: species or system Homo sapiens. Put shortly: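 Trypsin 0.06 mg/ml in 20 mM Tris-HCl pH 7.4 with compound at 31.25–1000 µg/ml, 5 min at 37 °C. 0.8% (w/v) casein added, 20 min further, stopped with 70% perchloric acid. After centrifugation, supernatant absorbance read at 217 nm against buffer blank. % inhibition against control; IC50 from plot; three runs.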

For assay [2], the target named is T1, Prostaglandin G/H synthase 1 (Ovis aries, UniProt P05979).
T1 sequence (P05979 whole entry): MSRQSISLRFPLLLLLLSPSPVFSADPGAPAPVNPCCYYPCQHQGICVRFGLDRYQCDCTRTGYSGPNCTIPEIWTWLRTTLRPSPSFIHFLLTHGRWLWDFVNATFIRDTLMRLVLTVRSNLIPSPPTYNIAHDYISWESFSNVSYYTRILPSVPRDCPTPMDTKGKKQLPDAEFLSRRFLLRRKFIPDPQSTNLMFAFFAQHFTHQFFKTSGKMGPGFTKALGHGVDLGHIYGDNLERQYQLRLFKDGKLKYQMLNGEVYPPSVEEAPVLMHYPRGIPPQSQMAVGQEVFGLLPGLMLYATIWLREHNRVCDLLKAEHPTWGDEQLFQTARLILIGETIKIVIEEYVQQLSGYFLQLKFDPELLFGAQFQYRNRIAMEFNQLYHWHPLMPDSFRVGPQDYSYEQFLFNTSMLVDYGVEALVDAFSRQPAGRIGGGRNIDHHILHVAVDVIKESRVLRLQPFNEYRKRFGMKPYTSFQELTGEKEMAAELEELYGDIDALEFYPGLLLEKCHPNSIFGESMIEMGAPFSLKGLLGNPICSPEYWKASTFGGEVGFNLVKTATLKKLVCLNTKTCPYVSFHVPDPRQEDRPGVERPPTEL
Put plainly: Inhibition of sheep COX1 using arachidonic acid as substrate preincubated for 5 mins followed by substrate addition and measured after 5 mins by UV-visible spectrophotometric method. In a few lines:
(§1)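 Enzymes activated for 5 min on ice with cofactor solution of 0.9 mM glutathione, hematin and 0.24 mM TMPD in 0.1 M Tris-HCl pH 8.0; COX-2 at 300 units/ml. Reaction started with 30 mM arachidonic acid stock, run 5 min, absorbance read at 570 nm. IC50 taken from inhibition-vs-concentration plots as means of three determinations. SI = IC50(COX-1)/IC50(COX-2).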

The species named for a further assay is Homo sapiens. Briefly: Selectivity index, ratio of IC50 for sheep COX1 to IC50 for recombinant human COX2 expressed in baculovirus infected Sf21 cells. In a few lines:
as §1

The target of assay [3] is T2, Polyunsaturated fatty acid 5-lipoxygenase (Homo sapiens, UniProt P09917).
T2 sequence (P09917 whole entry): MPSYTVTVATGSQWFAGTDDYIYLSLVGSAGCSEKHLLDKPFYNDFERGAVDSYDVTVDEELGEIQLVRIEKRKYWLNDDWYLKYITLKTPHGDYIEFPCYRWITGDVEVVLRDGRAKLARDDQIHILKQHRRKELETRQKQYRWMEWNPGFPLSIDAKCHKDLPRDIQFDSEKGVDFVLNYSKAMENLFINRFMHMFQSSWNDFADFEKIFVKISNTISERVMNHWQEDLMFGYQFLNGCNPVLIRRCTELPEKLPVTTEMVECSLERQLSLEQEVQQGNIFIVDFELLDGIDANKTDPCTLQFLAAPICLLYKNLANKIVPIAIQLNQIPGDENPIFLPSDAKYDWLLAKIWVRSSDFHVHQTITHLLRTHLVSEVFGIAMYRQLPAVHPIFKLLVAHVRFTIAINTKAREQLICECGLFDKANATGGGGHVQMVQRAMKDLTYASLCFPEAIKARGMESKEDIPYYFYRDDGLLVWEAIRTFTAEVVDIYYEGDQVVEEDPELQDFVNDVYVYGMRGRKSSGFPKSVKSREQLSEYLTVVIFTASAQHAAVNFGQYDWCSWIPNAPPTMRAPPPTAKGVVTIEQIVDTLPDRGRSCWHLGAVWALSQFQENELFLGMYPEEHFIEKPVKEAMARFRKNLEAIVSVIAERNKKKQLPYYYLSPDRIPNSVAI
Put plainly: Inhibition of recombinant human 5LOX expressed in baculovirus infected Sf insect cells using linoleic acid as substrate preincubated for 5 mins followed by substrate addition.

Assay [4] concerns Mus musculus. Put plainly: Antiinflammatory activity in histamine-induced paw edema in Balb/c mouse assessed as inhibition of paw edema at 1 mg/kg, ip administered 1 hr prior to histamine challenge and measured after 1 hr relative to control. Type of assay: functional. Particulars: time 2 hrs. Put shortly:
(§2)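 BALB/c mice of either sex (30–35 g), 8 per group, dosed i.p. with 10% DMSO, reference drug or compound (100 mg/kg). After 1 h, subplantar irritant: PGE2 0.01 µg/ml, bradykinin 20 µg/ml, histamine 0.1 ml of 1 mg/ml, or leukotriene 10 µg/ml.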

Assay [5] concerns Mus musculus. Briefly: Antiinflammatory activity in leukotriene-induced paw edema in Balb/c mouse assessed as inhibition of paw edema at 25 mg/kg, ip administered 1 hr prior to leukotriene challenge and measured after 3 hrs relative to control. It is filed as functional. In a few lines:
as §2

In assay [6] the test system is Mus musculus. Briefly: Antiinflammatory activity against carrageenan-induced paw edema in Swiss mouse assessed as inhibition of paw edema at 100 mg/kg administered 30 mins prior to carrageenan challenge and measured after 1 hr by […]-method (reference value: 7.66 +/- 3.753%). Particulars: 1.5 h, time 90 min. It is filed as functional. (In general: The carrageenan paw model is a standard test of acute inflammation.)

Assay [7] relates to Mus musculus. Briefly: Antiinflammatory activity against carrageenan-induced paw edema in Swiss mouse assessed as inhibition of paw edema at 100 mg/kg administered 30 mins prior to carrageenan challenge and measured after 5 hrs by […]-method (reference value: 7.31 +/- 3.204%). Type of assay: functional. Particulars: time 5.5 hrs.
Assay [8] relates to Mus musculus. Briefly: Antiinflammatory activity against carrageenan-induced paw edema in Swiss mouse assessed as inhibition of paw edema at 100 mg/kg administered 30 mins prior to carrageenan challenge and measured after 2 hrs by […]-method (reference value: 7.39 +/- 2.475%). The following applies: time 2.5 hrs. Type of assay: functional.
Assay [9] has as its system Mus musculus. Briefly: Antiinflammatory activity against carrageenan-induced paw edema in Swiss mouse assessed as inhibition of paw edema at 100 mg/kg administered 30 mins prior to carrageenan challenge and measured after 4 hrs by […]-method (reference value: 14.46 +/- 1.568%). It is filed as functional. The following applies: time 4.5 hrs.
Assay [10] deals with Mus musculus. Briefly: Antiinflammatory activity against carrageenan-induced paw edema in Swiss mouse assessed as inhibition of paw edema at 100 mg/kg administered 30 mins prior to carrageenan challenge and measured after 3 hrs by […]-method (reference value: 11.41 +/- 3.069%). Type of assay: functional. The following applies: time 3.5 hrs.
The nature of assay [11]: Antiinflammatory activity assessed as inhibition of heat-induced albumin denaturation preincubated for 20 mins followed by heating at 51 degC and measured after 3 mins by UV-vis spectrophotometric method.
Assay [12] has as its system Mus musculus. Briefly: Antiinflammatory activity in PGE2-induced paw edema in Balb/c mouse assessed as inhibition of paw edema at 50 mg/kg, ip administered 1 hr prior to PGE2 challenge and measured up to 5 hrs relative to control. Particulars: time 2-6 hrs. It is filed as functional. Put shortly:
as §2

Molecules are shown by their SMILES. Structures can show the parent of a compound that is named as a salt.

As a reminder, the IC50 is the midpoint of a concentration-inhibition curve. As a reminder, the inhibition in vivo is the change of the read-out against control, counted positive when it falls.

Regarding `CC(=O)CC1CC(=O)N(c2ccccc2)C1=O` (centres undefined), the half-inhibitory concentration (IC50) in assay [1] stood at 151 µM; in [2], 33.3 µM; in [3], 62.4 µM. In the assay filed under Homo sapiens, the Ratio IC50 turned out to be 0.52.
Turning to `O=C(O)Cc1ccccc1Nc1c(Cl)cccc1Cl` [DICLOFENAC], the IC50 in [1] was found to be 42.7 µM.
Regarding `O=C1CCOCC1C1CC(=O)N(c2ccccc2)C1=O` (centres undefined), the IC50 in assay [1] worked out at 117 µM; in assay [2] it was 48.9 µM; in assay [3], 26.8 µM. Besides, in the assay filed under Homo sapiens, the Ratio IC50 was determined as 0.86.
With `NS(=O)(=O)c1ccc(N2C(=O)CC(C3CCCCC3=O)C2=O)cc1` (centres undefined), the IC50 in [2] was 43.4 µM; in assay [3], 21.3 µM. Further, the Ratio IC50 in the assay filed under Homo sapiens was 2.04.
Turning to `CN(C)CCC(c1ccc(Cl)cc1)c1ccccn1` (centres undefined) [CHLORPHENIRAMINE MALEATE], the inhibition in vivo at 1 mg/kg in the assay on Mus musculus [4] is 71.8%.
As to `NS(=O)(=O)c1ccc(N2C(=O)CC(C3CCCCCC3=O)C2=O)cc1` (centres undefined), the figures for the IC50 in [2] and in [3] were 49.1 µM and 16.1 µM, respectively. The Ratio IC50 in the assay listed under Homo sapiens was 2.36.
`CC(=O)Oc1ccccc1C(=O)O` [ASPIRIN]: the inhibition in vivo at 25 mg/kg with Mus musculus [5] turned out to be 77.4%. Besides, the inhibition in vivo at 100 mg/kg with Mus musculus [6] came to 47.5%; in the assay on Mus musculus [7], 57.6%; in the assay with Mus musculus [8] it was 54.6%; in the assay with Mus musculus [9], 56.9%; with Mus musculus [10], 53.3%.
As for `COc1ccc(C(=O)CC2CC(=O)N(c3ccc(S(N)(=O)=O)cc3)C2=O)cc1` (centres undefined), the half-inhibitory concentration (IC50) turned out to be 14.9 µM in assay [1], 39.2 µM in assay [2], 4.74 µM in assay [3] and 24.9 µM in assay [11]. Moreover, the Ratio IC50 in the assay listed under Homo sapiens turned out to be 18.7.
Take `O=C1CCCC1C1CC(=O)N(c2ccccc2)C1=O` (centres undefined): the IC50 in assay [1] came to 85.5 µM; in [2] it was 30.3 µM; in assay [3], 98.5 µM; in assay [11], 97.2 µM. For the same compound, in the assay filed under Homo sapiens, the Ratio IC50 came to 0.58.
Consider `O=C1CCCCCC1C1CC(=O)N(c2ccccc2)C1=O` (centres undefined), for which the figures for the concentration for half-maximal inhibition (IC50) in assay [1], in assay [2] and in assay [3] were 63.1 µM, 65.6 µM and 18.4 µM, respectively. Also, the Ratio IC50 in the assay listed under Homo sapiens worked out at 1.66.
Turning to `NS(=O)(=O)c1ccc(N2C(=O)CC(CC(=O)c3ccccn3)C2=O)cc1` (centres undefined), the half-inhibitory concentration (IC50) is 13.4 µM in assay [1], 43.7 µM in assay [2] and 0.81 µM in assay [3]. Further, in the assay filed under Homo sapiens, the Ratio IC50 turned out to be 4.88.
The corresponding values for `NS(=O)(=O)c1ccc(N2C(=O)CC(CC(=O)c3ccc(Cl)cc3)C2=O)cc1` (centres undefined) are 21.5 µM, 68.8 µM, 12.6 µM and 10.9.
On the same counts, the results for `CC1CCC(=O)C(C2CC(=O)N(Cc3ccccc3)C2=O)C1` (centres undefined) are 63.5 µM, 51.5 µM, 56.2 µM and 2.35.
The corresponding values for `NS(=O)(=O)c1ccc(N2C(=O)CC(CC(=O)c3ccccc3)C2=O)cc1` (centres undefined) are 45.6 µM, 48.7 µM, 5.29 µM and 11.5.
Turning to `Cc1ccc(-c2cc(C(F)(F)F)nn2-c2ccc(S(N)(=O)=O)cc2)cc1` [CELECOXIB], the inhibition in vivo at 50 mg/kg in the assay with Mus musculus [12] was 65.9%.
With `CC1CCC(=O)C(C2CC(=O)N(c3ccccc3)C2=O)C1` (centres undefined), the 50% inhibitory concentration (IC50) in assay [1] was 77.1 µM; in [2] it was 53 µM; in assay [3], 69.2 µM. Also, the Ratio IC50 in the assay filed under Homo sapiens was 0.93.
`O=C1CCCCC1C1CC(=O)N(c2ccc(Br)cc2)C1=O` (centres undefined): the half-maximal inhibitory concentration (IC50) amounted to 99.9 µM in [1], 186 µM in [2] and 130 µM in assay [3]. In the assay listed under Homo sapiens, the Ratio IC50 was found to be 1.64.
With `O=C1CCCCC1C1CC(=O)N(c2ccccc2)C1=O` (centres undefined), the values for the IC50 in assay [1], in assay [2] and in assay [3] were 66.3 µM, 65.6 µM and 78.3 µM, respectively. In addition, the Ratio IC50 in the assay filed under Homo sapiens worked out at 1.45.
On the same counts, the results for `CC(=O)C(C)(C)C1CC(=O)N(c2ccccc2)C1=O` (centres undefined) are 88.7 µM, 39.3 µM, 53.4 µM and 0.73.

Source of the values: ChEMBL document CHEMBL4715833, “Design, synthesis, in-vitro, in-vivo and in-silico studies of pyrrolidine-2,5-dione derivatives as multitarget anti-inflammatory agents” (Eur J Med Chem, 2020).
